# According to ChEMBL document CHEMBL4513216, “Probing the Open Global Health Chemical Diversity Library for Multistage-Active Starting Points for Next-Generation Antimalarials” (ACS Infect Dis, 2020):
# Assay: Toxicity liver stage against HepG2, at 10uM
# Assay type: cell-based
# Design: test concentration 10 uM, cell line HepG2-A16-CD81EGFP
# Details: human, HepG2-A16-CD81EGFP cells; read-out: INHIBITION
# In short: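 Uninfected HepG2-A16-CD81EGFP cells, 3 × 10^3 per well, 1536-well, plated on prespotted compound at 10 μM final, parasite-free screening media added to match infected plates; puromycin 10 μM positive, DMSO 0.5% negative; run in parallel with 48 h PbLuc assay at 37 °C, 5% CO2; viability by CellTiter-Glo luminescence, normalized to controls.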
row,SMILES,cytotoxicity at 10 µM
1,Cc1nnc([C@H]2CCN(CCCc3ccccc3)C2)o1,2.87%
2,CCOC(=O)C(C)NC(=O)N1CCN(c2nc3ccccc3n2C)CC1 (stereo unspecified),3.39%
3,O=C(NC[C@@H]1CCCO1)c1cccnc1N1CCCC1c1ccccc1 (stereo partly specified),3.95%
4,CN(CCc1ccccc1)C(=O)c1cccnc1OCC(F)(F)F,13.5%
5,COc1ccc2[nH]c(C(=O)NCC3(N)CCCC3)cc2c1,4.3%
6,COCCCN(Cc1ccccn1)S(=O)(=O)c1ccc(OC)cc1,5.85%
7,CCc1c(-c2ccccc2)nc2c(c(C)c(C)n2CCN(C)C)c1N,17.7%
8,O=c1c(NCCCO)c(N2CCN(c3ccccc3)CC2)c1=O,-3.66%
9,Cc1nn(C)c2nc(C(C)C)cc(C(=O)Nc3n[nH]c(C4CC4)n3)c12,-4.38%
10,O=C1CC(NS(=O)(=O)c2ccc(Cl)cc2)CN1 (stereo unspecified),6.66%
11,Cc1ccc(S(=O)(=O)NCCc2ccoc2)s1,2.69%
12,O=C(CCC(=O)N1CCC(Oc2ncccc2Br)CC1)c1ccccc1,30.4%
13,COc1cccc(OCC(=O)N2CCCSCC2CN2CCOCC2)c1 (stereo unspecified),4.01%
14,CS(=O)(=O)C1CCN(S(=O)(=O)Cc2cccc(F)c2)CC1,-19.1%
15,O=C(Cc1cccs1)NCC1Cn2nnc(-c3ccoc3)c2CO1 (stereo unspecified),6.06%
16,CCN1C(=O)CC[C@@H]2[C@H]1CCN2S(=O)(=O)Cc1ccc(C)cc1,0.0218%
17,CN(Cc1cn2c(n1)CN(C(=O)C1CCCO1)CC2)Cc1ccco1 (stereo unspecified),8.24%
18,O=C(NCC1CC1)C1CN(C(=O)c2ccco2)CC12CCOCC2 (stereo unspecified),6.61%
19,CCOc1ccc(C2SCC(=O)Nc3c2c(=O)[nH]n3C(C)C)cc1 (stereo unspecified),8.68%
20,Cn1ncc2c1NC(=O)CC2c1ccc(O)cc1 (stereo unspecified),24.3%
21,Cn1cccc1C(=O)NCc1cnc2n1CCN(C(=O)N1CCCC1)C2,-5.61%
22,Cc1c(-c2cc(-c3cnn(C)c3C)n(CC(=O)NC3CC3)n2)cnn1C,9.26%
23,CCn1nc(C)c2c1cnn2CC(=O)Nc1ccc(OC)cc1C,-80.1%

row,SMILES,cytotoxicity at 10 µM
1,CCN(CC)CCNc1nc(C(C)C)nc2c(C)nn(CC)c12,8.99%
2,Cc1ccn(-c2ccnc(N3CCN(c4ncccn4)CC3)n2)n1,13.4%
3,Cn1ncc(C(=O)O)c1C(=O)Nc1nc2ccccc2s1,7.9%
4,O=C(c1cnco1)N1CCC(Cc2cccc3ncccc23)CC1,6.79%
5,O=C(CCn1cccn1)N1CCC(c2nnc(-c3ccccn3)o2)CC1,0.125%
6,Cn1nc(C2CCN(C(=O)c3cnccn3)C2)cc1CCO (stereo unspecified),9.95%
7,CC(=O)N1CCN([C@@H]2CCC[C@@H](N(C)C(=O)C3CC3)[C@H]2O)CC1,-5.97%
8,COc1cc(CN2CC[C@@]3(CCCO3)[C@@H](O)C2)ccc1F,-3.14%
9,Cc1cnn(CC(C)NCc2ccc(C#N)cc2F)c1 (stereo unspecified),-7.44%
10,O=C(Cc1ccc(F)cc1F)NCC(=O)Nc1ccccn1,3.24%
11,CC(O)CN(C)C(=O)CCNC(=O)OC(C)(C)C (stereo unspecified),-5.32%
12,CC1CCCN(S(=O)(=O)NCCCn2ccc3ccccc32)C1 (stereo unspecified),13.6%
13,CC(NCc1cccc(NC(=O)C2CCCCC2)c1)c1cnn(C)c1 (stereo unspecified),-0.26%
14,COc1ccc(N2CCC(NC(=O)c3sccc3C)CC2)cc1,-2.28%
15,Cc1ccc(-c2cc(C(=O)NCC3CCOC3)n[nH]2)s1 (stereo unspecified),-4.09%
16,Cc1nc(CC2CCCN(Cc3nc4ccccc4c(=O)[nH]3)C2)no1 (stereo unspecified),-44%
17,Cc1cnc(C(=O)N2CCC(COCc3ccccc3)C2)cn1 (stereo unspecified),7.54%
18,CC(C)(C)c1nc(CC(=O)NCCC(=O)Nc2ccncc2)cs1,12.8%
19,Cc1cn2c(CN(C)C(=O)c3nccnc3N)c(C)nc2s1,-4.12%
20,Cc1cc(CNc2cccc(C(=O)N(C)c3ccccc3)c2)no1,2.95%
21,COc1ccc(CCNC(=O)C(C)Nc2cc(C)ccc2C)cc1 (stereo unspecified),-5.71%
22,COc1cccc(C(=O)NCc2ccccc2S(=O)(=O)N(C)C)c1,-5.52%
23,COc1cc2nc(NCc3scnc3C)nc(N)c2cc1OC,6.34%

row,SMILES,cytotoxicity at 10 µM
1,CNC(=O)CN1CCC(c2cc(OC)cc(OC)c2)C1 (stereo unspecified),4.38%
2,CCN(CC1CN(Cc2c(C)noc2C)CCO1)c1cccnn1 (stereo unspecified),-7.99%
3,CC(C)COc1cncc(NC(CO)c2ccco2)n1 (stereo unspecified),-5.08%
4,COCc1noc(C2(c3ccc(Cl)cc3)CCOCC2)n1,1.86%
5,Cc1cnc(CN2CC=C(c3c[nH]c4ncccc34)CC2)o1,25%
6,c1ccc(-c2noc(CNC3CCCN(c4cccnn4)C3)n2)nc1 (stereo unspecified),4.86%
7,CCc1nc(C(=O)N2CCN(CCc3ccc(OC)cc3)CC2)c[nH]1,-9.56%
8,O=S(=O)(CCc1ccccc1)Cc1nc(C2CC2)no1,1.03%
9,CCc1nc(Cn2c(=O)n(C)c3ccccc32)no1,-45.1%
10,CCN(C(=O)COC)C(c1ccc(Cl)cc1)c1ccccn1 (stereo unspecified),-9.7%
11,Cc1cc(CNCCNS(C)(=O)=O)sc1Br,-4.6%
12,CCOCC(=O)Nc1nccn1Cc1ccc(Br)cc1,-44.8%
13,COc1cccc(CNCc2nnc3n2CC(C(F)(F)F)CC3)c1 (stereo unspecified),14%
14,O=C(CCc1ccccn1)N1CCc2cc(Cl)cc(Cl)c2C1,-40.9%
15,c1cnn(CC2CN(c3ncnc4sccc34)CCO2)c1 (stereo unspecified),25.1%
16,CC(C)N1CCC2(CC1)CC(c1cccnc1)C(=O)N2 (stereo unspecified),-67.2%
17,COCCN1C[C@H]2[C@@H](C1)N(C(=O)COc1ccccc1)CC[C@H]2OC,-1.34%
18,CNc1nc2c(s1)C(=O)CN(C(=O)[C@@H](N)Cc1cccc(OC)c1)C2,-4.08%
19,CC(C)[C@H](NS(C)(=O)=O)C(=O)NCc1cc(-c2cccc(Cl)c2)nn1C,-5.47%
20,C=C(C)COc1cccc(CN(C)C(C)c2nccs2)c1 (stereo unspecified),-49.2%
21,CNc1nc(C(=O)N2CCCC(COc3ccc(F)cc3)C2)cs1 (stereo unspecified),8.35%
22,CCN1CCCC1CN(Cc1cc[nH]n1)CC1CCN(CCOC)CC1 (stereo unspecified),-5.14%
23,Fc1ccc(C(CNc2ccncn2)N2CCCC2)cc1 (stereo unspecified),15.9%

row,SMILES,cytotoxicity at 10 µM
1,CC(=O)N1C[C@H]2CNC[C@@]2(C(=O)NCCNc2ccncc2C)C1,-6.4%
2,CN(Cc1cnn(C)c1)C1CCN(c2cccc(-c3cscn3)c2)CC1,-0.724%
3,O=C(c1ncc[nH]1)N1CCC(Cn2cc(-c3cccc(Cl)c3)nn2)CC1,-12.8%
4,N[C@@H]1c2ccccc2C2(CCN(c3cnc4ccccc4n3)CC2)[C@H]1O,-2.45%
5,CN1CCC(Cc2noc(-c3cccc(OCC(N)=O)c3)n2)CC1,-4.42%
6,c1ccc(CN2CCCC(CNc3ncnc4c3CCNCC4)C2)cc1 (stereo unspecified),-9.89%
7,Cc1cc(CC(C)Nc2nc(C3CCCC3)nc3c2cnn3C)[nH]n1 (stereo unspecified),-6.12%
8,CC(Cn1cncn1)NCCN1CCc2ccccc2C1 (stereo unspecified),-1.27%
9,CC(C)C1CN(S(=O)(=O)C2CC2)CCCN1Cc1ccc(F)cc1 (stereo unspecified),7.01%
10,CN(C)C(C(=O)N1CC(Oc2ccccc2F)C1)c1ccccc1F (stereo unspecified),-0.598%
11,NC(=O)CN1CC2(CCC1=O)CCN(Cc1ccc(Cl)c(F)c1)CC2,-5%
12,CCNc1ccnc(NC2CCN(C(=O)c3ccc(C)cc3)CC2)n1,5.09%
13,CC(=O)Nc1ccc(CNC(=O)CNCc2nnc(C)o2)cc1,10.7%
14,O=C(c1cccnc1N1CCOC(c2ccc(Cl)cc2)C1)N1CCCC1 (stereo unspecified),7.21%
15,CCc1n[nH]c(C(=O)N2CCCC3(CN(C)C(=O)O3)C2)c1C (stereo unspecified),-44.7%
16,CC(CN1CCC2(CC1)c1nc[nH]c1CCN2S(C)(=O)=O)C(F)(F)F (stereo unspecified),-8.51%
17,O=C1CCC2(CCCN(C(=O)c3cscn3)C2)CN1CCc1c[nH]cn1 (stereo unspecified),-13%
18,NC(=O)C1CCN(C(=O)c2cccc(CN3CCOCC3)c2)CC1,-20%
19,Cc1ccccc1N1CCN(C(=O)c2ccc[nH]2)C(C)C1 (stereo unspecified),-8.68%
20,Clc1ccc(C2NCCc3cc4c(cc32)OCCO4)cc1 (stereo unspecified),-16.3%
21,O=C1NCC2(CCCN(CCc3ccccc3)C2)Oc2ccccc21 (stereo unspecified),2.93%
22,Cc1csc(N2CCN(CC(=O)NC3CCOCC3)CC2C)n1 (stereo unspecified),-7.13%
23,Cc1cncc(C(=O)NCCSCc2cccs2)c1,-6.48%

row,SMILES,cytotoxicity at 10 µM
1,NC(=O)C1CCN(CCc2ccc(NC(=O)C3CC3)cc2)CC1,-7.72%
2,CCc1nnc2n1CCN(CC(=O)Nc1cc(C)nn1C)C2,6.98%
3,CN1CCOC(CNCc2csc(C3CCCC3)n2)C1 (stereo unspecified),-0.383%
4,CS(=O)(=O)N1CCC(NC(=O)COc2ccc(Br)cc2Cl)CC1,3.25%
5,Cc1ccc(C(=O)N2CCCC(c3nncn3C)C2)c(C)c1 (stereo unspecified),-14.1%
6,C=C(C)COCCNC(=O)C1CCCN1C(C)=O (stereo unspecified),-10.7%
7,CC(NC(=O)N(C)Cc1ccsc1)c1ccc2c(c1)OCO2 (stereo unspecified),-10.6%
8,Cn1cc(C2CCCN2CCCc2nc(-c3cccs3)no2)cn1 (stereo unspecified),-6.88%
9,Cc1cc(C(=O)NCc2cccnc2OC(C)C)no1,-7.37%
10,COCC1CN(Cc2ccncc2)Cc2nnn(CC3CC3)c21 (stereo unspecified),-5.91%
11,Cn1ccnc1CN1CC[C@@H](NS(C)(=O)=O)[C@@H]1Cc1ccccc1,-77.2%
12,Cn1cnc2c1C(COCC1CCOCC1)CN(C(=O)C1CC=CC1)C2 (stereo unspecified),-75.5%
13,Cn1cncc1CNC1CC2(CCN(CC3CC3)CC2)c2ccccc21 (stereo unspecified),0.565%
14,c1ccc(N2CCCC3(CCN(Cc4cccs4)C3)C2)nc1 (stereo unspecified),12.7%
15,CS(=O)(=O)N1CCOCC2(CN(Cc3nccs3)CCO2)C1 (stereo unspecified),7.49%
16,CC(C)N(C)Cc1cncc2c1CCN(C(=O)c1ccccc1F)C2,2.35%
17,CCc1ccc(NC(=O)N2C[C@@H]3C[C@H](C(=O)N4CCCC4)[C@H](C2)O3)cc1,-6.71%
18,CN(C)S(=O)(=O)N1C[C@H]2CC[C@@H](C1)N(Cc1ccc3nsnc3c1)C2,-7.7%
19,CCCn1cc2nc(N3CCCC3)[nH]cc-2c1=O,2.13%
